Source: PubChem
TRPC6 activator = mouse TRPC6 channel activation | 0.13% of 310,000 active | Q61143 | B-score at 10 µM | HEK293-TRPC6 membrane potential dye fluorescence; active compounds read high;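 active means B-score of the integrated fluorescence ratio above library mean plus 3 SD, and starting fluorescence ratio within library mean plus 5 SD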;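 further: higher score means more depolarization so channel activation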
TRPC4 block = blocks the mouse TRPC4 cation channel; HEK293 TRPC4beta/mu-opioid, DAMGO-evoked Fluo4 calcium flux; active compounds read low; 0.39% of 300,000 active; B-score at 10 µM; AID 2247;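 active means B-score over 3 SD under the library average, no early fluorescence shift, positive overall ratio signal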
Target sequence (Q9QUQ5 whole entry, looked up): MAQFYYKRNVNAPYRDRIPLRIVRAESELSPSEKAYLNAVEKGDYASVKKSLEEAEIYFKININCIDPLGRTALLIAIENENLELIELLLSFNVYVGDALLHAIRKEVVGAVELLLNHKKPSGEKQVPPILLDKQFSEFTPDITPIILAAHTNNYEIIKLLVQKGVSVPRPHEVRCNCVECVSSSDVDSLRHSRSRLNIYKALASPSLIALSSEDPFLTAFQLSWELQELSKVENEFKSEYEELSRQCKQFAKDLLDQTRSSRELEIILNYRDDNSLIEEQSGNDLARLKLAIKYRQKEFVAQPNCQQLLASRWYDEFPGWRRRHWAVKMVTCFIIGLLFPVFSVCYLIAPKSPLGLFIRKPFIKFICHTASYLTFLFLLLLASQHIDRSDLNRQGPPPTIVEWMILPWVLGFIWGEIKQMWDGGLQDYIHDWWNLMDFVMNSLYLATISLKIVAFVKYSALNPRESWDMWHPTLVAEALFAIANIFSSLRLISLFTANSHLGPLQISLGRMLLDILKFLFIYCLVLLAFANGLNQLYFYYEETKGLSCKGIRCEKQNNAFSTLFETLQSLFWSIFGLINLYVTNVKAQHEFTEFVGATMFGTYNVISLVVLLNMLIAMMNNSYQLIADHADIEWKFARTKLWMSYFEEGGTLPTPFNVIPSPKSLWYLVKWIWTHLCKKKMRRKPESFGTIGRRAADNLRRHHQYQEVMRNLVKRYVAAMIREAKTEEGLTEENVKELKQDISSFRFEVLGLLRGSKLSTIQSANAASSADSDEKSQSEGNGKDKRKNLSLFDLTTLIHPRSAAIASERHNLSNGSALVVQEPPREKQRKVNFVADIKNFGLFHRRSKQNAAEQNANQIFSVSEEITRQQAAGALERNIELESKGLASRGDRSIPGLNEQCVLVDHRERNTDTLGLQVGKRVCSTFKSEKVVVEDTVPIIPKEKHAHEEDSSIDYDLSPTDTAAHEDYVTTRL
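Assay system: TRPC4beta/mu-opioid receptor HEK293 cell line; compound dosing: single concentration per test compound; detection: Fluo4 Ca2+ flux fluorescence; evaluation: per-well B score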
CR mimetic SO = yeast age-related superoxide inhibition as caloric restriction mimetic; S. cerevisiae aged cells, superoxide DHE fluorescence; active compounds read low; 0.18% of 330,000 active; superoxide response (% of plate mean), % at 10 µM;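 active means superoxide response under a set limit, about three screen SD below normal, cut at about 65% in these data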;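 further: yeast aged for seven days with compound at 30 °C before DHE staining; 100% = average MFI of all compound-treated wells on the plate with controls excluded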
TRPC4 potent = allosteric potentiators of mouse TRPC4 channel | HEK293 TRPC4beta/mu-opioid, DAMGO EC20, Fluo-4 Ca2+ flux; active compounds read high | Q9QUQ5 | B-score at 10 µM | AID 2227 | 0.42% of 310,000 active;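 active means B-score of calcium response area above 5 SD of library B-scores, with initial fluorescence ratio within 5 SD of library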;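 further: B-score of integrated fluorescence ratio over time as area under calcium response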
TRPC4 agonist = opens the mouse TRPC4 cation channel. HEK293 TRPC4beta/mu-opioid, Fluo4 calcium fluorescence; active compounds read high. 0.49% of 310,000 active. B-score at 10 µM. AID 2237. Q9QUQ5;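 active means B-score above 5 SD of library B-scores, and initial fluorescence ratio not above library mean plus 5 SD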;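 further: positive B-score marks a calcium rise read as TRPC4 activation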
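system = HEK293 cells stably co-expressing mouse TRPC4beta and mu-opioid receptor | schedule = Fluo4 dye loading 45 min at room temperature, 110 s recording | measure = B-scored integrated calcium fluorescence ratio | signal = Fluo4 calcium-sensitive dye fluorescence, kinetic, 1 Hz baseline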
TRPC6 inh = inhibitors of mouse TRPC6 channel; B-score at 10 µM; HEK293-TRPC6, membrane potential dye, ACh-evoked depolarization; active compounds read low; Q61143; 1.1% of 310,000 active;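 active means B-score under library mean minus 3 SD, initial fluorescence not abnormally high, positive integrated signal ratio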;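 further: B-score derived from integrated fluorescence ratio over the kinetic read; more negative B-score means stronger inhibition of depolarization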
* = called active by the depositor; i = inactive; . = no result given. Only some compounds are listed: those with a hit (about 2.3% of all), similar ones and a draw of the others.

SMILES	TRPC6 activator	TRPC4 block	CR mimetic SO	TRPC4 potent	TRPC4 agonist	TRPC6 inh
CN(c1ccccc1)S(=O)(=O)c1cccc(NC(=O)Nc2ccc(Cl)cc2C#N)c1	i	i	101.4	i	i	i
Cc1ccc(C(=O)N2CCC(C(=O)NCc3ccco3)CC2)cc1	i	i	90.8	i	i	i
COC(=O)c1cc(NC(=O)c2ccc(C)cc2)c(=O)oc1C	i	i	93.9	i	i	i
NS(=O)(=O)c1ccc(NC(=O)CN2CCCN(S(=O)(=O)c3ccc(F)cc3)CC2)cc1	i	i	111.4	i	i	i
Cc1cc(-c2nn(-c3ccccc3F)cc2CNCCc2cnc[nH]2)c(C)s1	i	i	92.6	i	125*	i
O=C(NC(=S)NCC1CCCO1)c1ccc(Cl)cc1Cl (centres undefined)	i	i	98.4	i	i	i
CCCc1[nH]nc2c1C(CCc1ccccc1)C(C#N)=C(N)O2 (centres undefined)	i	i	108.2	13*	i	i
COc1cc(OC)c(C2N(C)c3ccccc3N2C)cc1OC	i	-6*	99.0	i	i	i
CCN(CC)CC(O)COCCC12CC3CC(CC(C3)C1)C2 (centres undefined)	i	i	100.4	i	i	i
CCCOc1ccc(N2C(=O)CC(N3CCOCC3)C2=O)cc1 (centres undefined)	i	i	105.8	i	i	i
Cc1ccc(S(=O)(=O)NCC(=O)Nc2ccc3c(c2)OCO3)cc1	i	i	107.9	i	i	i
CC(C)(C)c1ccccc1OCCCCCn1ccnc1	i	i	103.9	42*	i	i
O=C(COc1cc2oc(=O)c3c(c2cc1Cl)CCC3)Nc1cccnc1	i	i	98.8	i	i	i
CCC(=O)N1CCN=C1SCc1ccccc1Cl	i	i	98.3	i	i	i
CCOC(=O)N1CCC(N2Cc3cccc(C(=O)Nc4ccc(OCC)cc4)c3C2=O)CC1	i	i	94.2	i	i	i
C#Cc1ccc(CN2CCN(CCc3ccccc3)C(CCO)C2)cc1 (centres undefined)	i	i	92.3	i	43*	i
O=C(COc1ccccc1-c1ccccc1)N/N=C/c1cccc2ccccc12	i	i	76.9	i	i	i
Cc1cccc(C)c1OCC(O)CN (centres undefined)	i	i	115.0	i	163*	i
COc1ccc(OCCSc2nnc(-c3cccnc3)n2N)cc1	i	i	108.7	i	i	i
COc1ccc(S(=O)(=O)c2ccccc2)cc1NS(=O)(=O)c1cccc(C(=O)O)c1	.	.	122.8	.	.	.
COc1ccc(C(CNC(=O)c2cccc(NS(=O)(=O)c3ccc(C)c(F)c3)c2)N(C)C)cc1 (centres undefined)	i	i	95.4	i	81*	i
COCCSc1ccccc1C(=O)N1CCN(c2ccccc2)CC1	i	i	105.9	i	i	i
COc1ccc(-c2[nH]c3ccccc3c2SCCNC(=O)c2cc3ccccc3oc2=O)cc1	i	i	100.3	i	i	i
CCS(=O)(=O)N1CCN(S(=O)(=O)c2ccc(S(=O)(=O)NC3CC3)cc2)CC1	i	i	98.2	i	i	i
O=C(NCCc1cccc(Cl)c1)c1cccc([N+](=O)[O-])c1	i	i	105.9	i	i	i
SMILES	TRPC6 activator	TRPC4 block	CR mimetic SO	TRPC4 potent	TRPC4 agonist	TRPC6 inh
O=C(NCCCN1CCOCC1)C1CCN(S(=O)(=O)c2c(Cl)cccc2Cl)CC1	i	i	94.0	15*	i	i
O=C(CN1CCCCC1)N=Nc1c(O)[nH]c2ccccc12	i	-8*	97.1	i	i	i
CN(CCOc1ccc(Br)cc1)CC(O)c1ccccc1 (centres undefined)	i	i	95.5	i	149*	i
COc1ccc(C[C@H]2CN3C(=NC[C@@H]3Cc3ccccc3)N2CCNC(=O)c2ccc(C)c(Br)c2)cc1	i	i	92.2	i	48*	i
COc1ccc(CNC(=O)C(=O)NCC2CCCO2)cc1 (centres undefined)	i	i	93.5	i	i	i
COC(=O)c1ccccc1NC(=O)CN(C)S(=O)(=O)c1ccc(OC)c(C)c1	i	i	85.2	i	i	i
NC(=O)C1CCCN(CC(O)COCc2ccc(Cl)cc2)C1 (centres undefined)	i	i	91.7	i	189*	i
N#C/C(=C\c1ccc(O)cc1)c1nc2ccccc2o1	i	i	101.2	i	i	i
CC(C)(C)c1cc(Cl)ccc1OCCn1ccnc1	i	i	110.4	42*	63*	i
Cc1cccc(CN2CCCC(C(=O)Nc3ccccc3Oc3cccnc3)C2)c1 (centres undefined)	i	-6*	103.7	i	i	i
CC1(C#CC[N+]2(C)CCCCC2)CCC2C(O1)c1ccccc1OC2(C)C (centres undefined)	i	i	88.0	21*	i	i
O=C(CC1C(=O)NCCN1Cc1ccc(-c2ccccc2)cc1)NCCc1ccccn1 (centres undefined)	i	i	100.8	i	130*	i
CC(=O)N1CCN(c2ccc(OC[C@H]3CO[C@](Cn4ccnc4)(c4ccc(Cl)cc4Cl)O3)cc2)CC1	i	i	91.0	i	52*	i
O=C(O)c1cnc(-c2ccccc2)nc1Sc1ccc(Cl)cc1Cl	i	-6*	90.4	i	i	i
Cc1[nH]c2ccc(C(=O)OC(C)C(=O)N(C)c3ccccc3)cc2c1C (centres undefined)	i	-7*	93.8	i	i	i
COCCn1c(SCC(=O)NC2CCCC2)nnc1C(C)C	i	i	101.7	i	i	i
Cc1cccn2c(=O)c3cc(C(=O)NC4CCCC4)c(=N)n(C4CCCCC4)c3nc12	i	i	101.5	i	i	i
CCCOc1ccc(N2C(=O)C3ON(c4ccccc4)C(c4ccc(O)c(OC)c4)C3C2=O)cc1 (centres undefined)	i	i	98.2	i	i	i
Cc1ccc(S(=O)(=O)NC(C(=O)Oc2cc3oc(=O)cc(C)c3cc2Cl)C(C)C)cc1 (centres undefined)	i	i	103.5	15*	i	i
CCN(CC)S(=O)(=O)c1cccc(C(=O)NCC(c2ccccc2)N(C)C)c1 (centres undefined)	i	i	90.7	i	79*	i
Cc1c(C)n(-c2ccccc2)c2ncnc(NCCCN(C)C)c12	i	i	110.5	i	i	i
CC(C(=O)NCCS(=O)(=O)c1ccc(Cl)cc1)S(=O)(=O)c1ccc(Cl)cc1 (centres undefined)	i	i	96.7	i	i	i
Cc1cccc(Nc2nc(NCCCN3CCOCC3)nc(N)c2[N+](=O)[O-])c1	i	-6*	113.6	i	i	i
Cc1sc2ncnc(N(C)CCc3ccccn3)c2c1C	i	i	75.2	i	80*	i
